From ChEMBL document CHEMBL3526146, “In vitro and in vivo metabolism and pharmacokinetics of BMS-562086, a potent and orally bioavailable corticotropin-releasing factor-1 receptor antagonist” (Drug Metab Dispos, 2012)

How the values were obtained:
[1] = Drug metabolism in mouse hepatocytes assessed as DPH-123554 metabolite level at 25 uM after 3 hrs by LC-MS/MS analysis; format: ADME, cell-based, Hepatocyte
Method in brief: (§1)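 Hepatocytes checked for viability by trypan blue exclusion, then diluted in Krebs-Henseleit buffer to 1.0 × 10^6 cells/ml. Incubated in duplicate with 25 µM compound at 37°C for 3 h on an orbital shaker (80 rpm) under 95/5 O2/CO2. Negative control had no cells. Stopped with ice-cold acetonitrile, sonicated, centrifuged; supernatant analysed by LC/MS/MS.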

[2] = Drug metabolism in beagle dog hepatocytes at 25 uM after 3 hrs by LC-MS/MS analysis; format: ADME, cell-based, Canis lupus familiaris, Hepatocyte
Method in brief: (§2)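 Mouse, rat, dog, monkey and human hepatocytes (trypan blue viability checked) at 1.0×10^6 cells/ml in Krebs-Henseleit buffer were incubated with 25 µM compound, in duplicate. Conditions were 37°C, 95/5 O2/CO2, orbital shaking, 3 h. 7-Ethoxycoumarin and 7-hydroxycoumarin (100 µM) served as positive controls, with a cell-free negative control. Reactions were quenched with ice-cold acetonitrile, then sonicated and centrifuged; supernatants were analysed by LC/MS/MS.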

[3] = Drug metabolism in cynomolgus monkey cryopreserved hepatocytes at 25 uM after 3 hrs by LC-MS/MS analysis; format: ADME, cell-based, Macaca fascicularis, Hepatocyte; method in brief: as §2
[4] = system: Liver microsome; assay: Drug metabolism in rat liver microsomes assessed as DPH-124921 metabolite level at 100 uM after 1 hr in presence of NADPH; format: ADME
Method in brief: (§3)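 Liver microsomes (1 mg/ml protein) in 100 mM phosphate buffer with 100 µM test compound. Reaction started by adding NADPH (1 mM), then run at 37°C for 1 h in a shaking water bath, in duplicate. Controls lacked microsomal protein or NADPH; 7-ethoxycoumarin (100 µM) was the positive control. Metabolites identified by LC/MS/MS.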

[5] = Drug metabolism in mouse liver microsomes assessed as DPH-123554 metabolite level at 100 uM after 1 hr in presence of NADPH; format: ADME; method in brief: as §3
[6] = Detection of compound level in mouse liver microsomes treated with BMS-562086 by LC-MS/MS analysis
[7] = Retention time of the compound by HPLC method; format: physicochemical
[8] = Drug metabolism in mouse hepatocytes assessed as BMS-572273 metabolite level at 25 uM after 3 hrs by LC-MS/MS analysis; format: ADME, cell-based, Hepatocyte; method in brief: as §1
[9] = system: Liver microsome; assay: Drug metabolism in human liver microsomes assessed as BMS-572273 metabolite level at 100 uM after 1 hr in presence of NADPH; format: ADME; method in brief: as §3
[10] = system: Liver microsome; assay: Drug metabolism in dog liver microsomes at 100 uM after 1 hr in presence of NADPH; format: ADME, Canis lupus familiaris; method in brief: as §3
[11] = system: Hepatocyte; assay: Detection of compound level in mouse hepatocytes treated with 25 uM of BMS-562086 after 3 hrs by LC-MS/MS analysis; format: ADME, cell-based; method in brief: as §2
[12] = Drug metabolism in cynomolgus monkey cryopreserved hepatocytes assessed as DPH-124921 metabolite level at 25 uM after 3 hrs by LC-MS/MS analysis; format: ADME, cell-based, Macaca fascicularis, Hepatocyte; method in brief: as §2
[13] = Drug metabolism in mouse hepatocytes assessed as DPH-124921 metabolite level at 25 uM after 3 hrs by LC-MS/MS analysis; format: ADME, cell-based, Hepatocyte; method in brief: as §1
[14] = system: Hepatocyte; assay: Detection of compound level in human cryopreserved hepatocytes treated with 25 uM of BMS-562086 after 3 hrs by LC-MS/MS analysis; format: ADME, cell-based; method in brief: as §2
[15] = system: Liver microsome; assay: Drug metabolism in rat liver microsomes at 100 uM after 1 hr in presence of NADPH; format: ADME; method in brief: as §3
[16] = system: Hepatocyte; assay: Detection of compound level in rat hepatocytes treated with 25 uM of BMS-562086 after 3 hrs by LC-MS/MS analysis; format: ADME, cell-based; method in brief: as §2
[17] = system: Liver microsome; assay: Detection of compound level in human liver microsomes treated with 100 uM of BMS-562086 after 1 hr by LC-MS/MS analysis
[18] = Drug metabolism in bile duct-cannulated Sprague-Dawley rat urine assessed as DPH-123554 metabolite level at 30 mg/kg, po after 12 hrs by LC-MS/MS analysis; format: ADME, organism-based; parameters: dose 30 mg/kg, route oral; settings: in vivo
Method in brief: (§4)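 Male bile-duct-cannulated Sprague-Dawley rats (n=3), fasted overnight, received 30 mg/kg by gavage in 0.5% methylcellulose. Urine and bile were collected 0-12 h and pooled by equal percentage weight across animals, then centrifuged. Supernatants were profiled by LC/MS/MS. Bile was also treated with β-glucuronidase in pH 4.8 acetate buffer, 37°C, 16 h.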

[19] = Drug metabolism in bile duct-cannulated Sprague-Dawley rat bile assessed as DPH-123554 metabolite level at 30 mg/kg, po after 12 hrs by LC-MS/MS analysis; format: ADME, organism-based; parameters: dose 30 mg/kg, route oral; settings: in vivo; method in brief: as §4
[20] = system: Liver microsome; assay: Drug metabolism in human liver microsomes assessed as BMS-572273 metabolite formation at 100 uM after 1 hr in presence of NADPH and ketoconazole; format: ADME
[21] = Drug metabolism in human cryopreserved hepatocytes assessed as decrease of compound level at 25 uM after 3 hrs by HPLC analysis; format: ADME, cell-based, Hepatocyte; settings: read-out: Drug metabolism
[22] = Drug metabolism in beagle dog hepatocytes assessed as […] at 25 uM after 3 hrs by HPLC analysis; format: ADME, cell-based, Canis lupus familiaris, Hepatocyte
[23] = Apparent permeability from apical to basolateral side in human Caco2 cells; format: ADME, cell-based; settings: Caco-2
Method in brief: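 Caco-2 cells (passage 50-60) were seeded at 60,000 cells/cm2 on polycarbonate Transwells and cultured 21-25 days. Transport buffer was HBSS with 2% DMA, pH 7.4. Compound was applied apically at 25 µM at 37°C. Only monolayers with TEER 400-500 Ω cm2 at start and end were used, with mannitol as an integrity probe. Papp = (dQ/dt)/(A×C0).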

[24] = biological target: T1, Corticotropin-releasing factor-binding protein (Homo sapiens, UniProt P24387); assay: Binding affinity to CRF-binding protein (unknown origin)
T1 sequence (P24387 whole entry): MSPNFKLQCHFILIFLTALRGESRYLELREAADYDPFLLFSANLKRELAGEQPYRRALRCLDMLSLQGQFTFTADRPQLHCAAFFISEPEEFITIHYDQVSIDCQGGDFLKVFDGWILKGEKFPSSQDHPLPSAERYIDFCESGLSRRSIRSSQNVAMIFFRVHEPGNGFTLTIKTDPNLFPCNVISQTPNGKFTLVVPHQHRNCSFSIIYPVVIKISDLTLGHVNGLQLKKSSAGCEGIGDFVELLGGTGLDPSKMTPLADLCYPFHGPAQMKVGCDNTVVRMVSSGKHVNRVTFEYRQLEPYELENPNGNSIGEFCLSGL

[25] = Drug metabolism in beagle dog hepatocytes assessed as 7-hydroxycoumarin formation at 25 uM after 3 hrs by HPLC analysis; format: ADME, cell-based, Canis lupus familiaris, Hepatocyte
[26] = Cmax in chimpanzee at 1 mg/kg, po; format: ADME, organism-based, Pan troglodytes; parameters: dose 1 mg/kg, route oral; settings: in vivo
Method in brief: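 Two fasted male chimpanzees (58, 72 kg) received 1 mg/kg orally as a suspension in 0.5% methylcellulose/orange drink with 1% Tween 80 (1:1). Blood was sampled 0-96 h post-dose. Plasma was assayed by validated LC/MS/MS (LLOQ 1.00 ng/ml). Noncompartmental analysis gave AUC(INF) by the mixed log-linear trapezoidal method, with Cmax observed directly; values are mean (min, max).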

[27] = Drug metabolism in cynomolgus monkey cryopreserved hepatocytes assessed as 7-hydroxycoumarin formation at 25 uM after 3 hrs by HPLC analysis; format: ADME, cell-based, Macaca fascicularis, Hepatocyte

COc1ccc(-c2c(C)nn3c(N)nc(C)nc23)c(C)n1
Drug metabolism [1]: metabolite_detected
Drug metabolism [2]: metabolite_detected
Drug metabolism [3]: metabolite_detected
Drug metabolism [4]: metabolite_detected
Drug metabolism [5]: metabolite_detected
Drug metabolism [6]: metabolite_detected
Retention_time [7]: 28.5 min
Drug metabolism [8]: metabolite_detected
Drug metabolism [9]: metabolite_detected
Drug metabolism [10]: metabolite_detected
Drug metabolism [11]: metabolite_detected
Drug metabolism [12]: metabolite_detected
Drug metabolism [13]: metabolite_detected
Drug metabolism [14]: metabolite_detected
Drug metabolism [15]: metabolite_detected
Drug metabolism [16]: metabolite_detected
Drug metabolism [17]: metabolite_detected

COc1ccc(-c2c(C)nn3c(O)nc(C)nc23)c(C)n1
Drug metabolism [1]: metabolite_detected
Drug metabolism [2]: metabolite_detected
Drug metabolism [3]: metabolite_detected
Drug metabolism [4]: metabolite_detected
Drug metabolism [5]: metabolite_detected
Drug metabolism [6]: metabolite_detected
Retention_time [7]: 25.6 min
Drug metabolism [8]: metabolite_detected
Drug metabolism [9]: metabolite_detected
Drug metabolism [10]: metabolite_detected
Drug metabolism [11]: metabolite_detected
Drug metabolism [12]: metabolite_detected
Drug metabolism [13]: metabolite_detected
Drug metabolism [14]: metabolite_detected
Drug metabolism [15]: metabolite_detected
Drug metabolism [16]: metabolite_detected
Drug metabolism [17]: metabolite_detected

CC[C@@H](C)Nc1nc(C)nc2c(-c3ccc(O)nc3C)c(C)nn12
Drug metabolism [1]: metabolite_detected
Drug metabolism [18]: metabolite_detected
Drug metabolism [2]: metabolite_detected
Drug metabolism [3]: metabolite_detected
Drug metabolism [4]: metabolite_detected
Drug metabolism [5]: metabolite_detected
Drug metabolism [6]: metabolite_detected
Retention_time [7]: 32.1 min
Drug metabolism [8]: metabolite_detected
Drug metabolism [9]: metabolite_detected
Drug metabolism [10]: metabolite_detected
Drug metabolism [19]: metabolite_detected
Drug metabolism [11]: metabolite_detected
Drug metabolism [12]: metabolite_detected
Drug metabolism [13]: metabolite_detected
Drug metabolism [14]: metabolite_detected
Drug metabolism [15]: metabolite_detected
Drug metabolism [16]: metabolite_detected
Drug metabolism [17]: metabolite_detected

CC[C@@H](C)Nc1nc(C)nc2c(-c3ccc(OC)nc3C)c(C)nn12 [PEXACERFONT]
Drug metabolism [1]: metabolite_detected
Drug metabolism [20]: metabolite_not_detected
Drug metabolism [2]: metabolite_detected
Drug metabolism [3]: metabolite_detected
Drug metabolism [4]: metabolite_detected
Drug metabolism [5]: metabolite_detected
metabolised at 3 h, 25 µM [21]: 40%
Drug metabolism [6]: metabolite_detected
Retention_time [7]: 52.2 min
Drug metabolism [8]: metabolite_detected
Drug metabolism [22]: metabolite_detected
Drug metabolism [9]: metabolite_detected
Papp A→B [23]: 17 ×10⁻⁶ cm/s
Drug metabolism [10]: metabolite_detected
Drug metabolism [11]: metabolite_detected
IC50 [24]: > 1 µM
Drug metabolism [25]: metabolite_detected
Cmax [26]: 1070 nM
Drug metabolism [12]: metabolite_detected
Drug metabolism [13]: metabolite_detected
Drug metabolism [27]: metabolite_detected
Drug metabolism [14]: metabolite_detected
Drug metabolism [15]: metabolite_detected
Drug metabolism [16]: metabolite_detected
Drug metabolism [17]: metabolite_detected
